# Compound activity from PubChem BioAssay.
# SDO1 yeast rescue: sdo1-depleted yeast growth rescue; AID 817; 140,000 tested, 0.21% active; S. cerevisiae sdo1-depleted JHY4D growth rescue, OD600 30 h; hits give high values; pdr5 snq2 efflux-pump mutant strain; z-score at 10 µM;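 active = z-score above 3 at both the 24 hr and the 30 hr optical density reads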;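 also: z-score against mean and SD of all compound wells on the same plate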
# BB579 growth dn: reduces growth of yeast BB579 in restrictive medium. S. cerevisiae BB579 growth, OD615, 48 h. inhibition, % at 10 µM. 140,000 tested, 0.51% active. AID 804;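 active = inhibition above a set limit, 3 SD over the mean compound inhibition, cut at about 44% in these data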
#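 Assay system – yeast BB579 (DeaD) · Dosing – single compound dose of 10 µM, 0.25% DMSO final · Detection – OD615 turbidity measurement · Buffer or medium – CSMM-D restrictive synthetic medium containing dextrose (glucose) · Benchmarks – positive control amphotericin B 10 µg/mL · Incubation – 48 h exposure, 30 °C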
# Yeast lifespan up: extends the lifespan of yeast. S. cerevisiae growth with nicotinamide, OD615; deaD strain in restrictive glucose medium. inhibition of the nicotinamide effect, % at 10 µM. 130,000 tested, 0.68% active;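 active = inhibition above a set limit, placed 3 SD over the median of all compounds, cut at about 26% in these data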;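 also: 0% = nicotinamide-treated wells and 100% = cells grown without nicotinamide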
#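 assay system = DeaD-strain S. cerevisiae | measured by = absorbance at 615 nm | probe or stimulus = nicotinamide 1.5 mM | buffer or medium = CSMM-D glucose medium, restrictive | times = 48 h at 30 °C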
# RAM network inh: yeast RAM network inhibition | AID 868 | inhibition, % at 50 µM | S. cerevisiae dse1pr::URA3 reporter, 5-FOA growth OD615, 2 d; analog-sensitive cbk1-as2 kinase mutant strain | 190,000 tested, 1.8% active;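 active = inhibition above a set limit, 3 SD over mean compound inhibition, cut at about 8.4% in these data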;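 also: 0% = DMSO-only wells with no growth and 100% = 10 µM 1-NA-PP1 full growth; inhibition rescues growth on 5-FOA so higher OD means more RAM inhibition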
# * marks the source's active call; other numbers are inactive results; . = no result shown. Compounds with a hit are over-represented: about 2.7% of the library has one in this group of screens.
SMILES,SDO1 yeast rescue,BB579 growth dn,Yeast lifespan up,RAM network inh
Cn1c(=O)c2c(nc(Br)n2Cc2ccccc2Cl)n(C)c1=O,-0.43,-17.2,-0.2,1.6
Cc1c(NC(=S)NC(NC(=O)C(C)C)C(Cl)(Cl)Cl)c(=O)n(-c2ccccc2)n1C (stereo not given),1.01,-25.4,0.4,1.5
CN(C)/C=C(/C(=O)c1ccc(Cl)cc1Cl)S(=O)(=O)c1ccccc1,0.06,-27.6,62.6,1.2
Cc1cc(N)nc2nc(C(F)(F)F)nn12,.,.,.,0.6
CCN(CC)c1nc(-c2ccc(Cl)cc2)cc(C(F)(F)F)c1C#N,-1.11,-8.7,-6.6,9.6*
Cc1ccc(C(=O)Oc2cccc(NC(=O)c3ccccc3)c2)cc1C,-0.5,-20.1,3.1,10.5*
COc1ccc(-c2oc(/N=C/N3CCOCC3)c(C#N)c2-c2ccc(OC)cc2)cc1,0.3,-32.1,-17.5,9.1*
O=C(C[n+]1cccc(O)c1)Nc1ccc(Br)cc1,.,.,.,1.2
Cc1ccc(-c2nc(N)sc2-c2ccccc2)cc1C,-2.24,78.6*,-5.8,-1.3
CC(C)NOC(=O)c1ccc(Cl)cc1,.,.,.,-0.7
Cc1ccc(S(=O)(=O)Oc2ccccc2/C=N/N=C(N)N)cc1,.,.,.,0.0
CCOC(=O)c1c(C)[nH]c(C(=O)Cn2nnc(-c3ccccc3)n2)c1C,-0.72,-50.0,-3.5,8.9*
CCc1ccc2c(c1)C1(NN=C(c3ccc(C)cc3)S1)C(=O)N2 (stereo not given),-0.17,96.3*,.,2.8
CCOC(=O)Cc1csc(NC(=S)NC(=O)c2cc(OC)cc(OC)c2)n1,.,.,.,1.2
CCCCn1c(=N)n(CC(O)COc2ccc(C)cc2)c2ccccc21 (stereo not given),0.33,-4.9,-3.7,0.2
COc1ccc(CNC(=O)C(c2ccc(C)cc2)N(Cc2cccs2)C(=O)c2ccc3c(c2)OCCO3)cc1 (stereo not given),-0.44,-58.9,3.5,8.7*
COc1ccc(C(=O)/C=C/c2cccs2)c(OC(=O)c2cccc([N+](=O)[O-])c2)c1,-1.57,-70.6,-10.3,9.3*
CCOC(=O)C1=C(C)N(CCCC(=O)O)C(=O)NC1c1ccccc1OS(=O)(=O)c1ccc(C)cc1 (stereo not given),-0.09,-5.2,-0.6,8.4*
CN1CCN(C=Nc2nc3ccccc3nc2N2CCCC2)CC1,.,.,.,1.6
O=C(/C=C/c1cccc(Cl)c1)Nc1ncccn1,0.27,-21.9,-8.5,-1.5
CC(C)Cn1cnc2c(c(-c3ccccc3)c(-c3ccccc3)n2Cc2ccco2)c1=N,-2.45,-38.9,28.3*,2.3
Cc1ncc(C23CC4CC(CC(C4)C2)C3)[nH]1,1.64,-34.3,151.9*,0.5
COc1ccc(CCNC(=O)COc2ccc(-c3ccc(C#N)cc3)cc2)cc1,-0.35,-23.3,0.9,4.7
COCCn1c(SCc2ccc(C(=O)OC)o2)nc2cc(Cl)ccc2c1=O,-0.69,-18.7,-8.3,9.4*
Cc1ccc(C)c(N2CCN(c3cnn(-c4nc5ccccc5s4)c(=O)c3Cl)CC2)c1,0.81,-38.9,0.8,9.1*
SMILES,SDO1 yeast rescue,BB579 growth dn,Yeast lifespan up,RAM network inh
O=C(CSc1nc2ccccc2o1)c1cc2ccccc2oc1=O,-0.39,-12.9,37.6*,0.8
O=C(Nc1ccccc1)C1=C[C@H](c2coc3ccccc3c2=O)C[C@H](OCc2ccc(CO)cc2)O1,.,.,.,5.1
O=C(O)C1Nc2c(O)cccc2C2C=CCC12 (stereo not given),0.11,-37.2,-4.6,4.8
COc1cc(/C=C/CN2CCN(Cc3ccc(C)o3)C(CCO)C2)ccc1O (stereo not given),.,.,.,0.9
CC1=CC2CC1C1C(=O)N(c3ccc(S(=O)(=O)Nc4nc(C)cc(C)n4)cc3)C(=O)C21 (stereo not given),0.09,-7.4,2.9,9.8*
COc1cccc(NC(=O)COC(=O)/C=C/c2ccc(Cl)cc2Cl)c1,-0.21,-20.4,-5.5,7.0
CC(C)CN=C(NS(=O)(=O)c1ccccc1)C(Cl)(Cl)Cl,-1.86,-26.6,43.6*,0.5
O=[N+]([O-])c1c(NCCCO)cc(SCc2ccco2)c2nonc12,0.26,-60.6,2.9,1.9
COc1cc(OC)cc(-c2nnc(SCC(=O)N3CCCc4ccccc43)o2)c1,-0.77,-4.8,-9.8,2.0
CC(C)CCNC(=O)NC(=O)COC(=O)/C=C/c1cc(Br)ccc1F,.,.,.,5.9
O=c1c2cn[nH]c2[nH]c(=S)n1-c1cccc(Cl)c1,1.21,-9.6,3.8,1.3
CCC(=O)NC(=S)Nc1cccc(Cl)c1N1CCCCC1,-0.5,-50.3,-13.6,2.6
COc1ccc(OCCNC2CCCC2)cc1,-0.21,70.6*,5.6,0.3
COCCn1c(SCC(=O)Nc2cccc(C(=O)OC)c2)nc2ccccc2c1=O,-1.12,-42.0,-9.0,8.8*
CCOC(=O)/C(C#N)=C\c1cn(C)c2ccccc12,.,.,.,1.9
COc1cccc(NC(=O)N2CCC(n3nnc4ccccc43)CC2)c1,.,.,.,3.0
Nc1nc(CN2CCN(c3ccccc3)CC2)nc(Nc2ccc(Cl)cc2)n1,.,.,.,3.8
COc1ccc(N2C(=O)N(Cc3ccc(C)cc3)c3ccccc3S2(=O)=O)cc1,.,.,.,4.8
CCCCCCCCOC(=O)CCc1c(C)[nH]c(=S)[nH]c1=O,-0.67,-42.2,-8.6,8.8*
N#CC1(Cc2ccccc2)c2ccccc2C=CN1C(=O)c1ccccc1 (stereo not given),-0.95,-15.1,-4.8,8.7*
COc1ccc(CNC(=O)CN(Cc2ccccc2)S(=O)(=O)c2ccc(Cl)cc2)cc1,-0.83,-28.9,-15.1,9.2*
CCN(CC)c1ccc(/C=C(\C#N)c2ccccn2)cc1,-0.95,-23.3,-1.4,0.0
Cc1ccc(C(C2=C(O)CC(C)(C)CC2=O)C2C(=O)CC(C)(C)CC2=O)o1 (stereo not given),-0.36,-12.2,43.6*,-1.2
Cn1c(=O)c2c(nc(Cl)n2CC(=O)N2CCCCC2)n(C)c1=O,.,.,.,2.2
CCN(CC)S(=O)(=O)c1ccc(C(=O)NCCN(C)C)cc1,.,.,.,-1.5
SMILES,SDO1 yeast rescue,BB579 growth dn,Yeast lifespan up,RAM network inh
Cc1cc(C(=O)CN2CCCC(C)C2)c(C)n1-c1ccc(F)cc1 (stereo not given),0.63,-28.2,0.7,-0.4
COCCCNC(=S)NCCNc1nc2c(C)c(C)ccc2cc1C#N,.,.,.,9.6*
COc1cccc(-c2nc(CSCC(=O)N3CCc4ccccc43)c(C)o2)c1,-0.71,-29.6,-5.8,8.8*
CC1(CCc2ccccc2)NC(=S)N(c2ccccc2)N1 (stereo not given),-1.88,95.9*,-8.0,0.1
CCOCCCNCC(=O)Nc1ccc(S(=O)(=O)NC(C)CC)cc1 (stereo not given),.,.,.,0.9
O=C1NN(c2ccc(F)cc2)C(=O)/C1=C\C=C\c1ccco1,0.7,-14.3,31.6*,4.1
CCN(CC)C(=O)c1c(C)[nH]c(=S)c(C#N)c1-c1ccco1,.,.,.,-0.1
CCOC(=O)Cc1cnc(NC(=O)CSc2nc3ncnc(N)c3[nH]2)s1,.,.,.,3.5
Cc1ccc(C(=O)OCC(=O)c2c[nH]c3ccccc23)cc1NC(=O)c1ccco1,.,.,.,5.2
CCCC(=O)NC(=S)Nc1cccc(Cl)c1N1CCCCC1,-1.03,-26.0,2.4,8.7*
CCOCCCN1CN(Cc2ccco2)CNC1=S,.,.,.,0.1
